ChEMBL document CHEMBL4414574, “Structure-Based Discovery and Development of a Series of Potent and Selective Bromodomain and Extra-Terminal Protein Inhibitors” (J Med Chem, 2019)
Active and inactive are the calls of the source. No cut-off for these calls is given here.

Experiments:
[1] = Cmax in dog plasma at 3 mg/kg, po; format: ADME, organism-based, Canis lupus familiaris; design: dose 3 mg/kg, route oral
[2] = target: Bromodomain-containing protein 2 (Homo sapiens) (UniProt P25440); experiment: Binding affinity to human partial length BRD2 bromodomain 1 isoform 1 (K71 to N194 residues) expressed in Escherichia coli BL21 cells assessed as residual binding level at 1 uM measured after 1 hr by quantitative PCR based BROMOscan assay relative to control
Sequence of Bromodomain-containing protein 2 (Homo sapiens) (P25440 whole entry, looked up, the tested form may be a part, canonical isoform): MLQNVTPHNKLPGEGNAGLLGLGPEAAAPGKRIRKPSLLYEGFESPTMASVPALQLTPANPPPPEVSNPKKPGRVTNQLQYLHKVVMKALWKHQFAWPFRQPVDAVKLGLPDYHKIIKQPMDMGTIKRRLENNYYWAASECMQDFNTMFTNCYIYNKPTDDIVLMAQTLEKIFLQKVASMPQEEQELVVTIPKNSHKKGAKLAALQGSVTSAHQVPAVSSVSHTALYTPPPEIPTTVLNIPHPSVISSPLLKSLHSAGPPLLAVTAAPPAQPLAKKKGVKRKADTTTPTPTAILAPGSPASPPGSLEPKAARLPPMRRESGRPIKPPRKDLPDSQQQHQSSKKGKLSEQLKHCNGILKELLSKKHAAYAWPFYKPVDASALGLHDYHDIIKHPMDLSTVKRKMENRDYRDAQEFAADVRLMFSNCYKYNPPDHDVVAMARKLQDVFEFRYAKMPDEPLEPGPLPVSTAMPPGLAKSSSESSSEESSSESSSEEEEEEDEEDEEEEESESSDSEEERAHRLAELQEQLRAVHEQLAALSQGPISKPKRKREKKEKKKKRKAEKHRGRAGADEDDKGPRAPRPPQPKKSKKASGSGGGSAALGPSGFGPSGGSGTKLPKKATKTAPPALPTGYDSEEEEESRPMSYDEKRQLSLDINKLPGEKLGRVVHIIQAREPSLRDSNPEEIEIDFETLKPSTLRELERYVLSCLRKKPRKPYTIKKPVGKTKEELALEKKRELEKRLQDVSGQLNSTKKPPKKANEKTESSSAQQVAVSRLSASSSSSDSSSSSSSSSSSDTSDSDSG
In short: (§1)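 A BROMOScan competition-binding panel of 32 bromodomains was run at a single 1 μM compound concentration. Results are primary-screen 'Percent Control', where lower values indicate stronger binding.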

[3] = target: Bromodomain-containing protein 3 (Homo sapiens) (UniProt Q15059); experiment: Binding affinity to human partial length BRD3 bromodomain 1 (P24 to E144 residues) expressed in Escherichia coli BL21 cells assessed as residual binding level at 1 uM measured after 1 hr by quantitative PCR based BROMOscan assay relative to control; in short: as §1
Sequence of Bromodomain-containing protein 3 (Homo sapiens) (Q15059 2-726 limits assumed): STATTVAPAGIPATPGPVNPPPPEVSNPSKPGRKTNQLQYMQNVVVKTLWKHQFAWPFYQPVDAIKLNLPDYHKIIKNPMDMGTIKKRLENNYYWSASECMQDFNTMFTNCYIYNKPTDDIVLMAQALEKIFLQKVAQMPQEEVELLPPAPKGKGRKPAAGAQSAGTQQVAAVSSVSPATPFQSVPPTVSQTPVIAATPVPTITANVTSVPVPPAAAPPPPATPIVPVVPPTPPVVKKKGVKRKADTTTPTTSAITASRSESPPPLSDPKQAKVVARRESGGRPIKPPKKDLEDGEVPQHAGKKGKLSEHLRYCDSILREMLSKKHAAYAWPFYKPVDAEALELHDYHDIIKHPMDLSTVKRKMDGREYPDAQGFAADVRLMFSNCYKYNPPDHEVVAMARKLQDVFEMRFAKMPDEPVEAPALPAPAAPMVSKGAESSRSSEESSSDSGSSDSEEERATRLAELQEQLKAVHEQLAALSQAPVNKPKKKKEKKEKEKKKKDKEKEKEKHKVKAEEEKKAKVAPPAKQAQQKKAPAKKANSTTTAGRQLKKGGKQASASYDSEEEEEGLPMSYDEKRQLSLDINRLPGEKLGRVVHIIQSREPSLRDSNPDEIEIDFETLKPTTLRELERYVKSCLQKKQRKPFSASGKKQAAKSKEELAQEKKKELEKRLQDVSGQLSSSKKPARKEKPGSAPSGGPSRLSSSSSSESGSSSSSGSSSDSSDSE

[4] = target: T1, Bromodomain-containing protein 4 (Homo sapiens, UniProt O60885); experiment: Binding affinity to human partial length BRD4 bromodomain 1 long isoform (N44 to E168 residues) expressed in Escherichia coli BL21 cells assessed as residual binding level at 1 uM measured after 1 hr by quantitative PCR based BROMOscan assay relative to control; in short: as §1
[5] = target: Histone acetyltransferase KAT2A (Homo sapiens) (UniProt Q92830); experiment: Binding affinity to human partial length GCN5L2 (E726 to K837 residues) expressed in Escherichia coli BL21 cells assessed as residual binding level at 1 uM measured after 1 hr by quantitative PCR based BROMOscan assay relative to control; in short: as §1
[6] = target: Bromodomain adjacent to zinc finger domain protein 2A (Homo sapiens) (UniProt Q9UIF9); experiment: Binding affinity to human partial length BAZ2A (M1792 to L1905 residues) expressed in Escherichia coli BL21 cells assessed as residual binding level at 1 uM measured after 1 hr by quantitative PCR based BROMOscan assay relative to control; in short: as §1
Sequence of Bromodomain adjacent to zinc finger domain protein 2A (Homo sapiens) (Q9UIF9 whole entry, the tested form may be a part): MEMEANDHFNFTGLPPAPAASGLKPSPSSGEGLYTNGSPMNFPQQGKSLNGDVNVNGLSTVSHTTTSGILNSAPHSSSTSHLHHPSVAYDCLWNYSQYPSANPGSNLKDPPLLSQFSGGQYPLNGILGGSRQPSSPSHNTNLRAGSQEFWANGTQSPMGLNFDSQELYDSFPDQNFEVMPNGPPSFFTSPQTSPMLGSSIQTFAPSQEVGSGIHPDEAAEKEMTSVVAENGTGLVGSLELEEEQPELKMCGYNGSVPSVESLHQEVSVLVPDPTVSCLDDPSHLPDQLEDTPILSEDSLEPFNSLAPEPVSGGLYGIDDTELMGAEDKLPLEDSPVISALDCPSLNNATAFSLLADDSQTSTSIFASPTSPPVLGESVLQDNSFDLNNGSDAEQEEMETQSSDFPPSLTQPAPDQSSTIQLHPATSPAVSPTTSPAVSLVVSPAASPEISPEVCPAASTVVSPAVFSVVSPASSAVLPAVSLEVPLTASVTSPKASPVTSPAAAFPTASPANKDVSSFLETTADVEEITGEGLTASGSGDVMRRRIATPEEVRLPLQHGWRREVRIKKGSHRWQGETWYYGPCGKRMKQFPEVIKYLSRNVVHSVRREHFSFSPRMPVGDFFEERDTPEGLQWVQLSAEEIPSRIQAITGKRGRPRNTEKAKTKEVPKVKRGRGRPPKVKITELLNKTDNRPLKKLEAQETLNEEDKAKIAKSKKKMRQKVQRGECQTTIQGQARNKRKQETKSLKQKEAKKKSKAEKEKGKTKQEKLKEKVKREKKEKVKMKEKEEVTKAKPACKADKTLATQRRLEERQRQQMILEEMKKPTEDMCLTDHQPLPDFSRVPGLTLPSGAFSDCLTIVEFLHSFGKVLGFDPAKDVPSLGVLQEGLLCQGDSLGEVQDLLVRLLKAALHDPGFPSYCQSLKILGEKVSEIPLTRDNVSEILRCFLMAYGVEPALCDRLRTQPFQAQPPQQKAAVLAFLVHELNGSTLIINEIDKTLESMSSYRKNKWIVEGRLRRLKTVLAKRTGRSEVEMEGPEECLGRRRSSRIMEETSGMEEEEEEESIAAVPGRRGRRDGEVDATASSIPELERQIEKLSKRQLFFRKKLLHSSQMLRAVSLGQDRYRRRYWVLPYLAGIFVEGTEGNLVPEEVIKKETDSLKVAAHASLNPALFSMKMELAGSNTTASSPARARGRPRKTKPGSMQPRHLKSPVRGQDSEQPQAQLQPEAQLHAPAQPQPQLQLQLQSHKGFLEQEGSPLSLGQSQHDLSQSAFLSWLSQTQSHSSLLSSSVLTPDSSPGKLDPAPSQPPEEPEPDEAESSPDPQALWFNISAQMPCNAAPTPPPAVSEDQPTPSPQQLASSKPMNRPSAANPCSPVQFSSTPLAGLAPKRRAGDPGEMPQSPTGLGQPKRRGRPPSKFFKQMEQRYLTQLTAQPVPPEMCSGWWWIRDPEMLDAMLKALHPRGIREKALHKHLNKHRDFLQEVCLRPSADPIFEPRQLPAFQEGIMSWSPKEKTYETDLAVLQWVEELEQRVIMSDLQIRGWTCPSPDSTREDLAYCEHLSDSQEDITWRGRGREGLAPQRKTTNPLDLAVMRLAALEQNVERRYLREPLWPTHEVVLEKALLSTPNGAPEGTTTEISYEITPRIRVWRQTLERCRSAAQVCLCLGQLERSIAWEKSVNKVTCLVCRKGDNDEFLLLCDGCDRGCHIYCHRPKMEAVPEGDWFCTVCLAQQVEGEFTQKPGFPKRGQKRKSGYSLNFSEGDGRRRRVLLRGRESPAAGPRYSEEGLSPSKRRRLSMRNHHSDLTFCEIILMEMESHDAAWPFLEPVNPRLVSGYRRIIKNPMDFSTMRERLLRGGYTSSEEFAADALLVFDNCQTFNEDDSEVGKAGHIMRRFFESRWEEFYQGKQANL

[7] = target: Bromodomain-containing protein 1 (Homo sapiens) (UniProt O95696); experiment: Binding affinity to human partial length BRD1 (E556 to A688 residues) expressed in Escherichia coli BL21 cells assessed as residual binding level at 1 uM measured after 1 hr by quantitative PCR based BROMOscan assay relative to control; in short: as §1
[8] = target: T1, Bromodomain-containing protein 4; experiment: Binding affinity to His6-tagged human BRD4 bromodomain 1 expressed in Escherichia coli BL21(DE3) )-codon plus-RIL cells by isothermal titration calorimetric method
In short: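 BRD4 BD1 was His6-tagged and expressed in E. coli BL21(DE3)-codon plus-RIL with IPTG induction overnight at 16 °C. It was purified on Ni-NTA with imidazole step elution and concentrated in HEPES pH 7.5/NaCl/DTT gel filtration buffer. Kd was measured by isothermal titration calorimetry.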

[9] = target: T1, Bromodomain-containing protein 4; experiment: Inhibition of BRD4 bromodomain 2 (unknown origin)
[10] = target: Tyrosine-protein kinase ABL1 (Homo sapiens) (UniProt P00519); experiment: Inhibition of Abl (unknown origin) at 10 uM using poly (Glu, Tyr) 4:1 as substrate after 60 mins by ELISA
Sequence of Tyrosine-protein kinase ABL1 (Homo sapiens) (P00519 whole entry): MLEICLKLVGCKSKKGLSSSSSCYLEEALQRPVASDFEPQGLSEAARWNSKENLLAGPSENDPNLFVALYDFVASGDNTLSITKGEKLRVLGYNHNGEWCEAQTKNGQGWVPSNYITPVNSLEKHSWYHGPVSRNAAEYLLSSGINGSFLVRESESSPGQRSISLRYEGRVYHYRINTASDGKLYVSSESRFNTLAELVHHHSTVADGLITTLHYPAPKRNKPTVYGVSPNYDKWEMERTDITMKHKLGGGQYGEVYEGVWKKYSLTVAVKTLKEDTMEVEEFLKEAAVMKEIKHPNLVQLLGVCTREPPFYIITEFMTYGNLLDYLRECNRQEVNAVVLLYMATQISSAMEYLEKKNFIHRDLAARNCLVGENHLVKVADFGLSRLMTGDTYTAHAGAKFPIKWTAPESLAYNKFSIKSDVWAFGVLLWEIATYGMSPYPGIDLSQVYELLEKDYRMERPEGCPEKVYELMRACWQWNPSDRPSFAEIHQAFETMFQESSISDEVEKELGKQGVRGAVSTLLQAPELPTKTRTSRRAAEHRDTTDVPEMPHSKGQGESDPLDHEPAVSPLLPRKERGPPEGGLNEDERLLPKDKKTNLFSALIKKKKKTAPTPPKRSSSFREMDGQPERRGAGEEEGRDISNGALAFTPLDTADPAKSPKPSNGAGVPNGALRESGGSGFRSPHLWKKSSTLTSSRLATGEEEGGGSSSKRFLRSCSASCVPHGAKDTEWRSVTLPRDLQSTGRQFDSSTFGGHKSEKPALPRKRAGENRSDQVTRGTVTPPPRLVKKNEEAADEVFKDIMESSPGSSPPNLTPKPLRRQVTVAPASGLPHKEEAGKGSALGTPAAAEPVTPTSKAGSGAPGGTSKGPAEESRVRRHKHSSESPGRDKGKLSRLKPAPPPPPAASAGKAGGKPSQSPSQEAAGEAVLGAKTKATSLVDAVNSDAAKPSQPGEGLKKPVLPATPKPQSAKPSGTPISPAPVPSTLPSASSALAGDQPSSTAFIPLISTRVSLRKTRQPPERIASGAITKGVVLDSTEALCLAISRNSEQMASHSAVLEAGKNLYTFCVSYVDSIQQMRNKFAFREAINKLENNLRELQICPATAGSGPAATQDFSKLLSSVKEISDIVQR

[11] = system: MV4-11; experiment: Antiproliferative activity against human MV4-11 cells after 72 hrs by CCK8 or SRB assay; format: functional, cell-based
[12] = system: NCI-H522; experiment: Antiproliferative activity against human NCI-H522 cells after 72 hrs by CCK8 or SRB assay; format: functional, cell-based
[13] = system: SW-620; experiment: Antiproliferative activity against human SW620 cells after 72 hrs by CCK8 or SRB assay; format: functional, cell-based
[14] = system: MV4-11; experiment: Induction of apoptosis in human MV4-11 cells after 24 hrs by Annexin V staining based assay; format: functional, cell-based
[15] = system: MV4-11; experiment: Induction of apoptosis in human MV4-11 cells assessed as increase in cleaved caspase-8 level after 24 hrs by Western blot analysis; format: functional, cell-based
In short: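 MV4-11 cells exposed to test agent at the indicated doses for 24 h. Lysates immunoblotted for full-length and cleaved caspase-3, -7, -8 and -9, with GAPDH as the loading reference.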

[16] = system: MV4-11; experiment: Induction of apoptosis in human MV4-11 cells assessed as reduction in PUMA level after 24 hrs by Western blot analysis; format: functional, cell-based
In short: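 MV4-11 cells exposed to compound at the indicated doses for 24 h; lysates probed by Western blotting for the target protein, with GAPDH as loading control.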

[17] = Clearance in rat liver microsomes; format: ADME, Microsome; details: read-out: CLH
[18] = Half life in dog liver microsomes; format: ADME, Canis lupus familiaris, Microsome
[19] = Tmax in ICR mouse plasma at 100 mg/kg, po administered via gavage measured after 0.25 to 24 hrs by UPLC/MS analysis; format: ADME, organism-based
In short: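 Male ICR mice dosed orally (3, 10 or 100 mg/kg, per line) in 1% DMSO/0.5% HPMC vehicle; plasma drug levels measured.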

[20] = Cmax in ICR mouse plasma at 50 mg/kg, po administered via gavage measured after 0.25 to 24 hrs by UPLC/MS analysis; format: ADME, organism-based; design: dose 50 mg/kg, route oral
In short: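 Male ICR mice dosed orally in 1% DMSO/0.5% HPMC vehicle; plasma or brain drug levels used to derive Tmax, Cmax, AUC0-t, AUC0-inf and T1/2.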

[21] = Cmax in rat brain at 50 mg/kg, po; format: ADME, organism-based; design: dose 50 mg/kg, route oral
[22] = Cmax in rat plasma at 10 mg/kg, po; format: ADME, organism-based; design: dose 10 mg/kg, route oral
[23] = AUC (0 to t) in ICR mouse brain at 50 mg/kg, po administered via gavage measured after 0.25 to 24 hrs by UPLC/MS analysis; format: ADME, organism-based; design: time lower 0.25 hr, dose 50 mg/kg, time upper 24 hr, route oral
In short: (§2)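 Male ICR mice were dosed orally in 1% DMSO/0.5% HPMC vehicle. Plasma (and brain, where stated) concentrations gave Tmax, Cmax, T1/2, AUC0-t and AUC0-inf.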

[24] = AUC (0 to t) in rat plasma at 10 mg/kg, po; format: ADME, organism-based
In short: (§3)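 Compound was given orally or intravenously in 1% DMSO/0.5% HPMC vehicle. Concentrations in plasma, or in brain where stated, gave Tmax, Cmax, T1/2, AUC0-t and AUC0-inf.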

[25] = AUC (0 to infinity) in ICR mouse plasma at 50 mg/kg, po administered via gavage measured after 0.25 to 24 hrs by UPLC/MS analysis; format: ADME, organism-based; design: dose 50 mg/kg, route oral, time infinity; in short: as §2
[26] = AUC (0 to infinity) in rat brain at 50 mg/kg, po; format: ADME, organism-based; design: dose 50 mg/kg, time infinity, route oral; in short: as §3
[27] = AUC (0 to infinity) in rat plasma at 3 mg/kg, iv; format: ADME, organism-based; design: dose 3 mg/kg, route intravenous, time infinity; in short: as §3
[28] = AUC (0 to infinity) in dog plasma at 3 mg/kg, po; format: ADME, organism-based, Canis lupus familiaris; design: dose 3 mg/kg, route oral, time infinity; in short: as §3
[29] = AUC (0 to infinity) in dog plasma at 1 mg/kg, iv; format: ADME, organism-based, Canis lupus familiaris; design: dose 1 mg/kg, time infinity, route intravenous; in short: as §3
[30] = Half life in rat plasma at 3 mg/kg, iv; format: ADME, organism-based
[31] = system: MV4-11; experiment: Antitumor activity against human MV4-11 cells xenografted in po dosed Balb/c nude mouse assessed as tumor growth inhibition administered once daily and measured twice a week by caliper method; format: functional, organism-based

Q: Which results are given for `Cc1ccc(-n2nc(C(=O)N3C[C@@H](C)N[C@@H](C)C3)nc2-c2ccc3c(c2)N(C2CCCC2)[C@H](C)C(=O)N3C)cc1`?
A: Cmax [1]: 216 ng/mL; Activity [2]: < 5%; Activity [3]: < 5%; Activity [4]: < 5%; Activity [5]: 70 to 100%; Activity [6]: 70 to 100%; Activity [7]: 50 to 70%; Kd [8]: 15.2 nM; inhibition [9]: Active; inhibition [10]: Active; Activity [11]: Active; Activity [12]: Active; Activity [13]: Active; Activity [14]: Dose-dependent effect; Activity [15]: Dose-dependent effect; Activity [16]: Dose-dependent effect; microsomal CLint [17]: 28 µL/min/mg; half-life [18]: 0.3 h; Tmax [19]: 1.5 h; Cmax [20]: 4020 ng/mL; Cmax [21]: 87.6 ng/mL; Cmax [22]: 182 ng/mL; AUC(0-t) [23]: 2320 ng·h/mL; AUC(0-t) [24]: 1220 ng·h/mL; AUC(0-inf) [25]: 16800 ng·h/mL; AUC(0-inf) [26]: 399 ng·h/mL; AUC(0-inf) [27]: 2080 ng·h/mL; AUC(0-inf) [28]: 798 ng·h/mL; AUC(0-inf) [29]: 856 ng·h/mL; half-life [30]: 1.8 h; TGI [31]: Dose-dependent effect
